# NR1D1 modulator = modulators of human Rev-erb alpha DNA binding; Rev-erbα–FITC-DNA binding, fluorescence polarization, 90 min; activity, % at 10 µM; actives 0.79% (n = 370,000); AID 1259318;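 active means activity above about 14%, limit read from the data; passing the limit was not always enough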;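 further: 0% = DMSO wells with 35 nM protein and 100% = DMSO wells with 750 nM protein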
# Target sequence (P20393 whole entry, looked up): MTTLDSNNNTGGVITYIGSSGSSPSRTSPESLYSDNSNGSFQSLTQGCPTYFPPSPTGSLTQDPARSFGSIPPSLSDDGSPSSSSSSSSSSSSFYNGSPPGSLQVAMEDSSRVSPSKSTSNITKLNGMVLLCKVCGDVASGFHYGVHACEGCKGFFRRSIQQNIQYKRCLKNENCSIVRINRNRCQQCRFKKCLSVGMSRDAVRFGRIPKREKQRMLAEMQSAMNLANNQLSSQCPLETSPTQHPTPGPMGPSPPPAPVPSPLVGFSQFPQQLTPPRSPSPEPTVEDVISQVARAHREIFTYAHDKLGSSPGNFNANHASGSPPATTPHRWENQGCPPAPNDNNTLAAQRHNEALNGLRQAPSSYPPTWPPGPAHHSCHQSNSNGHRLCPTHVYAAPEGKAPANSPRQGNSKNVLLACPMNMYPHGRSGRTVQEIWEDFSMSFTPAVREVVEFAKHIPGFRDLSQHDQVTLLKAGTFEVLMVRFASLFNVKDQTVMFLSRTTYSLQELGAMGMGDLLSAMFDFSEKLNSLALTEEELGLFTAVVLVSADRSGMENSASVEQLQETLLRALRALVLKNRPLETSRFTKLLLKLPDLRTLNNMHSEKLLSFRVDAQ
# NR2E3 ag-1 = NR2E3 (human) agonism; GST-NR2E3/biotin-RetCOR TR-FRET, 1536-well; inhibition of corepressor binding, % at 4.78 µM; actives 0.12% (n = 320,000); AID 2300;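 active means percent inhibition above the cutoff of mean plus 3 SD of all tested compounds, set per screening campaign, cut at about 20% in these data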;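 further: 0% = DMSO wells and 100% = biotin wells as full block of FRET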
#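 Material – GST-tagged NR2E3 plus biotinylated RetCOR corepressor · Quantity – NR2E3 fusion 1.35 nM · Times – 5 h incubation at 4 °C · Medium – pH 7.5 Tris-based buffer · Technique – TR-FRET, Eu(K)-anti-GST donor, streptavidin-D2 acceptor, ex 340, em 617/671 nm · Benchmarks – high control biotin, low control 0.6% DMSO · Format – 1536-well plates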
# NR2E3 ag-2 = agonists of human NR2E3 nuclear receptor. actives 0.35% (n = 360,000). AID 602229. inhibition of corepressor binding, % at 3.98 µM. CHO-S Gal4-NCOR/VP16-NR2E3 two-hybrid, luciferase. Q9Y5X4;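 active means inhibition above the mean of all tested compounds plus 3 SD, cut at about 70% in these data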;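 further: 0% = DMSO with NR2E3 transfected cells and 100% = cells lacking NR2E3 construct; higher means lower luciferase signal from less NR2E3 corepressor binding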
# PG9 Ab binder = binds the HIV-1 gp120 antibody PG9. TR-FRET gp120-PG9 antibody binding. inhibition, % at 6.7 µM. actives 0.43% (n = 360,000). AID 624416; in the data active means inhibition above about 8.5%
# Rev-erbA confirm = confirmation of modulators of human Rev-erb alpha DNA binding | Rev-erb alpha FITC-DNA binding, fluorescence polarization, 90 min | actives 61% (n = 3,000) | activation, % at 25 µM | AID 1259319 | shares compounds with NR1D1 modulator;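 active means activation at or above a set limit, or at least 3 SD above the negative control mean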;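 further: 0% = 35 nM protein with DMSO and 100% = 750 nM protein high control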
# RORg counter = RORgamma DNA-binding activity, dose-response counter-screen. shares compounds with NR1D1 modulator. purified RORgamma protein-FITC-DNA binding, fluorescence polarization. IC50, µM. actives 8% (n = 910). AID 1259320;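 active means Compounds whose fitted half-maximal concentration for disrupting protein-DNA binding is below 10 micromolar; the record names Rev-erb in its text, so the target is in doubt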
# * = called active by the depositor; i = inactive; · = not tested or not shown; ! = repeats disagree. A selection: hits, their analogues and other compounds. The true share with any hit is near 1.4%.
SMILES,NR1D1 modulator,NR2E3 ag-1,NR2E3 ag-2,PG9 Ab binder,Rev-erbA confirm,others
O=C(Nc1ccc(-c2nc3cc(Cl)ccc3c(=O)o2)cc1)c1ccco1,27.3*,0.9,10.1,-0.3,0.3,
COC(=O)[C@H](CC(C)C)N(Cc1cn(CC2CCCCC2)nn1)S(=O)(=O)c1ccc(F)cc1Br,-1.7,·,·,·,·,
CN(C)c1ncnc2c1ncn2[C@H]1CN(Cc2ccncc2)C[C@@H](CO)O1,-1.6,·,-46.2,1.2,·,
c1ccc(Nc2ncnc3sccc23)cc1,2.7,-1.1,-9.5,-1.4,·,
Cc1cc(OC(C)C(=O)NCc2ccccn2)c2c(C)c(Cc3ccccc3)c(=O)oc2c1 (stereo not drawn),86.3*,-4.4,10.9,0.4,142.0*,RORg counter=>40
CSc1ncccc1C(=O)OCC(=O)c1ccc2c(c1)NC(=O)CO2,40.4*,1.8,2.2,1.2,18.0,
Cc1cc(C)c2cc(C#N)c(SCC(=O)NCC3CCCO3)nc2c1 (stereo not drawn),102.7*,2.5,-13.9,0.2,87.5*,RORg counter=i
COc1cccc(C(C)(O)c2nc(-c3ccccc3)cs2)c1 (stereo not drawn),-3.6,·,3.4,-1.0,·,
COc1ccc(CNC(=O)CN(C)Cc2ccc(C(C)(C)C)cc2)cc1,25.4*,-0.5,-16.0,-1.3,-2.9,
CCc1nnc(NC(=O)CSc2nc(-c3ccccc3)cc(-c3ccc(OC)cc3)c2C#N)s1,47.9*,1.9,-15.0,-0.9,43.4*,
CC(Cc1ccc(O)c(O)c1)(NN)C(=O)O (stereo not drawn),-1.1,·,·,·,·,
Cc1cc(C)cc(OCC(=O)NNC(=S)NC(=O)C2CC2)c1,33.0*,-2.5,3.7,-0.3,-2.2,
O=C(OCCN1CCOCC1)c1ccc(O)cc1,13.8*,1.6,-5.4,-3.3,1.7,
N#Cc1c(-c2cccs2)cc(-c2cccnc2)nc1N,-2.3,0.9,-0.8,1.8,·,
CCOC(=O)[C@@H]1c2[nH]c3ccccc3c2C[C@@]2(C(=O)OC)C=CCN12,-1.4,·,·,·,·,
O=C(OC12CCCN(C1)/C(=C/c1ccccc1)C2)c1cccc(F)c1 (stereo not drawn),-4.2,·,·,·,·,
CC(C)CN1C(=O)C[C@@]2(C(=O)N(C)c3ccc(NS(=O)(=O)c4ccc(F)cc4)cc32)C1c1ccccc1 (stereo partly drawn),1.3,·,·,·,·,
CCN(C(=O)CN1CCN(c2nc(-c3ccccc3)cs2)CC1)c1ccccc1C,6.7,·,·,·,·,
O=C(OCc1cc2ccccc2[nH]c1=O)c1ccc([N+](=O)[O-])cc1,-12.3,-1.0,12.1,-3.4,·,
CC(=O)c1cc(NC(=O)c2ccc(C)cc2)c(=O)oc1/C=C/N(C)C,30.7*,-7.2,-50.6,-17.9,3.5,
CCOc1cc(N(CC)CC)ccc1/C=C(/C#N)c1nc2ccccc2[nH]1,72.5*,0.4,7.1,-2.4,58.4*,RORg counter=>40
COc1ccc(C(=O)/C(C#N)=N/Nc2ccc([N+](=O)[O-])cc2)cc1,44.4*,1.3,-59.4,1.0,35.7*,RORg counter=>40
O=C(NNC(=O)c1ccc(Br)s1)c1cccc(S(=O)(=O)N2CCCC2)c1,1.7,1.2,7.9,-1.1,·,
COc1ccccc1-c1ccc2c(c1)C(C)(Cc1cccc(F)c1)C(=O)N2 (stereo not drawn),63.5*,·,5.0,-1.2,88.0*,RORg counter=>40
COC(=O)[C@]12C[C@H](CC(=O)NCc3ccc(OC)c(OC)c3)C(=O)N(Cc3cccc4ccccc34)C1=C[C@H](C1CCCC1)O[C@@H]2C,-3.0,·,·,·,·,
SMILES,NR1D1 modulator,NR2E3 ag-1,NR2E3 ag-2,PG9 Ab binder,Rev-erbA confirm,others
CC1NC(=O)c2cc3ccccc3cc2-n2c1nc1cc(Cl)ccc1c2=O (stereo not drawn),16.1*,·,-10.8,-1.4,-0.5,
CN1OC[C@@H]2CN[C@H](c3ccc(-c4ccc(C#N)cc4)cc3)C[C@@H]21,-6.8,·,-61.7,0.7,·,
O=C(Nc1cccc(C(F)(F)F)c1)c1cccc2c(-c3cccnc3)coc12,·,·,-59.0,·,·,
COc1ccc(-c2cc(=O)oc3c(C)c(OCC(=O)Nc4cccnc4)ccc23)cc1,27.6*,1.8,-15.3,-1.4,1.7,
O[C@H](COc1ccccc1)CN1CCC(C(O)(c2ccccc2)c2ccccc2)CC1,7.2,·,·,·,·,
CCC(C)Nc1nc2c(c(=O)n(C)c(=O)n2C)n1Cc1ccc(Cl)cc1 (stereo not drawn),-2.5,1.1,-22.5,-0.5,·,
Oc1ccccc1Cn1nnc2ccccc21,4.0,2.5,6.8,2.1,·,
COc1cc(-c2nn3c(COc4ccccc4)nnc3s2)cc(OC)c1OC,44.5*,3.3,-15.9,4.0,43.6*,RORg counter=i
COc1cc(/C=C(\C#N)c2nc3ccccc3[nH]2)cc(OC)c1O,31.4*,-1.8,-54.8,-21.7,45.6*,RORg counter=>40
Cn1nnnc1SCc1nc2ccccc2s1,21.7*,3.3,-22.2,-1.1,7.2,
CCC(C)C(N)C1=NC(C(=O)N[C@@H](CC(C)C)C(=O)N[C@H](CCC(=O)[O-])C(=O)N[C@H](C(=O)N[C@H]2CCCCNC(=O)[C@H](CC(N)=O)NC(=O)[C@@H](CC(=O)[O-])NC(=O)[C@H](Cc3cnc[nH]3)NC(=O)[C@@H](Cc3ccccc3)NC(=O)[C@H]([C@@H](C)CC)NC(=O)[C@@H](CCCN)NC2=O)[C@@H](C)CC)CS1.[Zn+2] (stereo partly drawn),·,·,7.8,·,·,
C=CCOc1ccc(C2C(C(=O)c3cccs3)=C(O)C(=O)N2c2nnc(C)s2)cc1 (stereo not drawn),33.5*,3.4,-13.0,2.4,53.9*,RORg counter=>40
CCc1cccc(C)c1NC(=O)COC(=O)Cc1ccccc1,-3.4,·,1.4,-1.8,·,
CCCN1C(=O)S/C(=C\c2ccc(N3CCOCC3)o2)C1=O,-0.8,-1.3,0.4,-9.4,·,
C[C@H]1[C@@H](NC(=O)C2CCOC2)CC[C@@]23CCCN2C(=O)CCC[C@@H]13 (stereo partly drawn),1.6,·,·,·,·,
Cc1ccn2c(NC3CCCCC3)c(-c3ccc(SC4CCCCC4)cc3)nc2c1,32.8*,·,4.9,3.6,14.7*,
CN(C(=O)COC(=O)CSc1ccccc1)c1c(N)n(Cc2ccccc2)c(=O)[nH]c1=O,1.6,·,19.8,3.4,·,
CC/C(=C(/CC)c1ccc(O)cc1)c1ccc(O)cc1,30.7*!,-0.4,-9.5,-0.8,33.6*,
COc1cccc(OCc2cc(C(=O)N(C)C3CCCCC3)no2)c1,-3.5,·,-81.6,0.5,·,
CCN1/C(=C/C(C)=O)Sc2ccc(OC)cc21,0.6,-0.4,-43.6,-1.6,·,
S=C(Nc1cccc(Br)c1)OC1CCC12CCC(c1ccccc1)CC2 (stereo not drawn),2.0,·,·,·,·,
O=C(CCNC(=O)c1ccc(Cl)cc1)Nc1ccc(Cl)cc1F,7.4,-2.1,13.9,-3.6,·,
CCCCCCSc1ccc(-c2nc3ccc(Cl)cn3c2NC2CCCCC2)cc1,22.8*,·,-13.0,1.2,22.4*,
CCOC(=O)C1=C(c2ccccc2)O/C(=C(\C(=O)OC)C(F)(F)F)S1,25.1*,-0.9,-25.8,-2.7,18.0*,
CCOc1ccc2nc(SCC(=O)Nc3ccc(S(=O)(=O)N4CCCC4)cc3)c(C)cc2c1,25.1*,0.8,-11.0,-0.4,17.5,
CCOC(=O)N1CCC(NC(=O)c2ccc3c(c2)N(Cc2ccc(F)cc2)CCS3)CC1,4.5,-1.2,-48.8,1.7,·,
CCOC(=O)c1sc(NC(=O)c2ccc(S(=O)(=O)N3CCCCCC3)cc2)nc1-c1ccccc1,28.8*,-0.4,-4.0,-1.8,4.5,
Cc1nc(SCC(=O)Nc2ccc(C)c(F)c2)c2oc3ccccc3c2n1,778.9*,2.4,-10.6,-1.4,682.2*,
Cc1cccc(C(=O)OCc2cc(=O)oc3c(C)c(C)ccc23)c1O,·,3.2,3.8,·,·,
